Screening results deposited in PubChem by The Scripps Research Institute Molecular Screening Center.
pPAFAH FP inh – pPAFAH enzyme inhibitors, primary screen, biochemical, fluorescence polarization, human | recombinant pPAFAH, FP-rhodamine probe fluorescence polarization | AID 463082, 2010 | Platelet-activating factor acetylhydrolase (Homo sapiens), Q13093 | inhibition, % at 3.39 µM | hit rate 1.5% among 330,000;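 active = inhibition above the mean inhibition across the screen plus 3 SD, cut at about 25% in these data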;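 also: inhibitors block binding of the rhodamine activity-based probe so polarization drops; 0% = enzyme with DMSO and 100% = wells lacking pPAFAH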
PAFAH2 FP inh – PAFAH2 enzyme inhibitors, primary screen, biochemical, fluorescence polarization, human; Platelet-activating factor acetylhydrolase 2, cytoplasmic (Homo sapiens), Q99487; recombinant PAFAH2, FP-rhodamine activity probe; inhibition, % at 3.39 µM; hit rate 0.99% among 340,000;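 active = inhibition above the mean over all tested compounds plus 3 SD, cut at about 30% in these data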;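 also: inhibitors block probe labeling of enzyme so polarization drops; 0% = enzyme with DMSO and 100% = wells lacking PAFAH2 protein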
PAFAH1B2 inh – PAFAH1B2 enzyme inhibitors, primary screen, biochemical, fluorescence polarization, human. inhibition, % at 3.39 µM. AID 492953, 2010. recombinant PAFAH1B2, FP-rhodamine activity probe. hit rate 1.2% among 340,000;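 active = inhibition above the mean of all tested compounds plus 3 SD, cut at about 24% in these data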;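 also: 0% = enzyme with DMSO and 100% = wells lacking PAFAH1B2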
ASAP1 GAP inh – inhibitors of human ASAP1 ArfGAP activity, primary screen, biochemical, fluorescence polarization. Arf-GAP with SH3 domain, ANK repeat and PH domain-containing protein 1 (Homo sapiens), …. ASAP1-stimulated ARF1 GTP hydrolysis, GDP FP detection. inhibition, % at 16.5 µM. hit rate 0.19% among 360,000. AID 624377, 2012; in the data active = inhibition above about 25%;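 also: 0% = vehicle with enzyme and substrate and 100% = no enzyme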
Target sequence (Q9ULH1 325-724 limits assumed): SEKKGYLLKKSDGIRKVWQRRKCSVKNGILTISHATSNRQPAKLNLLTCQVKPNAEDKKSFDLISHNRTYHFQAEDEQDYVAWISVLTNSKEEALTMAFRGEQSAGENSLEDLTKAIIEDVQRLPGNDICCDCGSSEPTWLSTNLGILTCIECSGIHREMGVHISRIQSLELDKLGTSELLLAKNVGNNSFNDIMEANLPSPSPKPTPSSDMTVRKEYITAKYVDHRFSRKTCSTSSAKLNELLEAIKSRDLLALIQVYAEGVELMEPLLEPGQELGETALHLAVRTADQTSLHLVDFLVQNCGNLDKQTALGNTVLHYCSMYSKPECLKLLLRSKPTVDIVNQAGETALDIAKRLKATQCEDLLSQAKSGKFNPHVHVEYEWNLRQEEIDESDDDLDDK
PAFAH1B3 inh – PAFAH1B3 enzyme inhibitors, primary screen, biochemical, fluorescence polarization, human; Platelet-activating factor acetylhydrolase IB subunit alpha1 (Homo sapiens), Q15102; recombinant PAFAH1B3, FP-rhodamine probe; inhibition, % at 3.39 µM; hit rate 0.28% among 340,000; AID 492972, 2010;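 active = inhibition above the screen-wide average of all tested compounds plus 3 SD, cut at about 25% in these data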;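 also: 0% = enzyme with DMSO only and 100% = wells lacking PAFAH1B3 protein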
ARFGAP1 inh – inhibitors of rat ARFGAP1 GAP activity, primary screen, biochemical, fluorescence polarization, GDP tracer | ADP-ribosylation factor GTPase-activating protein 1 (Rattus norvegicus), Q62848 | Arfgap1-stimulated ARF1 GTP hydrolysis, GDP FP detection | inhibition, % at 16.5 µM | hit rate 0.26% among 360,000;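 active = inhibition above a per-plate limit, mean inhibition of low control wells plus 3 SD, cut at about 25% in these data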;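 also: 0% = DMSO wells with enzyme and 100% = wells lacking Arfgap1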
Target sequence (Q62848 1-136 limits assumed): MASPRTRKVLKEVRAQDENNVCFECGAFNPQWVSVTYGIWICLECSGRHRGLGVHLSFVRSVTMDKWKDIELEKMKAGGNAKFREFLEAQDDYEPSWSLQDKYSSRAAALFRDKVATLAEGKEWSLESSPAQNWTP
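material = rat Arfgap1 catalytic domain, aa 1-136 | also added = human ARF1(Δ1-17)-GTP substrate | compound dosing = one concentration, 16.5 µM, DMSO 1.26% | times = GTP hydrolysis reaction 2 h at 25 °C | measured by = FP, GDP Alexa 633 tracer displaced from anti-GDP antibody, 620/688 nm | evaluation = percent inhibition of Arfgap1-stimulated GTP hydrolysis | replication = single well per compound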
pPAFAH confirm – pPAFAH (PLA2G7) enzyme inhibitors, confirmation, biochemical, fluorescence polarization, human. hit rate 72% among 2,300. inhibition, % at 3.39 µM. recombinant pPAFAH, FP-Rh probe fluorescence polarization. shares compounds with pPAFAH FP inh;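 active = mean inhibition of the triplicate above the hit cutoff set for the earlier primary screen, cut at about 25% in these data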;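 also: 0% = enzyme with DMSO and 100% = wells lacking pPAFAH enzyme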
Active calls of the source: *; · = no result shown. Hits are enriched below; roughly 2.7% of the tested compounds scored in any of these assays.

SMILES	pPAFAH FP inh	PAFAH2 FP inh	PAFAH1B2 inh	ASAP1 GAP inh	PAFAH1B3 inh	ARFGAP1 inh	pPAFAH confirm
CC(C)(C)c1cc(C(=O)N/N=C/c2ccc(-c3ccccc3[N+](=O)[O-])o2)n[nH]1	58*	9	5	-4	5	-2	9
Fc1ccc(-[n+]2nc(Nc3ccccc3)sc2-c2c(Cl)cccc2Cl)cc1	51*	9	1	-10	5	9	22
COc1cccc2c1NC(C(=O)O)C1CC=CC21 (stereo not drawn)	57*	48*	30*	·	24	·	11
CCCCOc1ccc(CNC(=O)NS(=O)(=O)c2ccc(OCC)cc2)cc1	4	-8	10	-3	-1	4	·
COc1cc(C2CC(=O)N3CN(Cc4ccco4)CSC3=C2C#N)ccc1OCc1ccccc1 (stereo not drawn)	36*	5	-1	4	0	-5	11
CC(C)CC(O)(c1ccccc1)C(CN1CCOCC1)c1ccccc1 (stereo not drawn)	3	-2	16	-6	4	3	·
C=CCn1c(SCc2ccc(F)cc2)nc2c1c(=O)[nH]c(=O)n2C	1	3	6	6	1	-7	·
CCc1nc2ccc(C(=O)NCc3ccc4c(c3)OCO4)cn2c1N(C)C(=O)Cc1ccccc1	·	·	·	5	·	7	·
CC(=O)NC(CCS(C)(=O)=O)C(=O)Nc1ccccc1 (stereo not drawn)	-1	-2	4	3	-1	-4	·
Cc1cc(C)c(Nc2cc(S(=O)(=O)O)c(N)c3c2C(=O)c2ccccc2C3=O)c(C)c1	89*	83*	63*	-9	46*	-8	92*
C#CCN(Cc1ccco1)C(=O)c1nnc2c3cc(OC)ccc3n(S(=O)(=O)c3ccc(OC)cc3)c2n1	·	·	·	-2	·	-3	·
COc1ccc(-c2nc(-c3ccccc3)[nH]c(=O)c2C#N)cc1	52*	4	-6	-11	-6	3	0
CN1CCCCC(NC(=O)c2ccc(F)c(F)c2)C1=O (stereo not drawn)	·	·	·	11	·	5	·
COc1ccc2[nH]c(O)c(N=NC(=O)c3ccc(NS(=O)(=O)c4cccs4)cc3)c2c1	44*	23	21	-5	32*	-6	39*
O=C(COC(=O)c1ccc(Cl)s1)c1ccc[nH]1	9	13	-7	-2	7	0	·
CC(OC(=O)c1ccccc1Nc1ccc(SC(F)F)cc1)C(N)=O (stereo not drawn)	35*	-2	4	-8	4	12	24
CC(=O)Nc1nc(C)c(-c2csc(Nc3cccc(C(C)=O)c3)n2)s1	38*	11	10	9	11	13	37*
Oc1ccccc1Cn1c(-c2ccccc2O)nc2ccccc21	4	-4	9	5	13	-2	·
N#CCCN(C(=O)COC(=O)c1ccc(S(=O)(=O)Nc2ccccc2)cc1)c1ccccc1	35*	-2	-1	1	3	8	18
c1cc2c(cc1C1CCCCC1)c1c3n2CCCNC3CCC1 (stereo not drawn)	45*	4	6	-2	5	-8	20
N#Cc1c(-c2ccccc2)nc(SCC(=O)Nc2ccccc2F)[nH]c1=O	-4	-7	4	5	11	-1	·
COc1cccc(CNC(=O)[C@H]2CCCN2C(=O)[C@H]2CCCN2C(=O)c2c(F)cccc2F)c1	·	·	·	0	·	3	·
Oc1ccc(Cl)cc1N=Cc1sc2ccccc2c1Cl	8	0	6	-6	8	9	·
OCC1COC(c2ccccc2)=N1 (stereo not drawn)	·	·	·	13	·	6	·
Nc1c(C(=O)Nc2nc3ccccc3s2)sc2nc(-c3cccs3)ccc12	50*	18	9	·	6	·	43*
SMILES	pPAFAH FP inh	PAFAH2 FP inh	PAFAH1B2 inh	ASAP1 GAP inh	PAFAH1B3 inh	ARFGAP1 inh	pPAFAH confirm
Cc1cc(C(=O)N/N=C2\CC(=O)CC(C)(C)C2)c(C)n1-c1ccc(F)cc1	41*	19	3	-1	1	13	64*
COC(=O)C1CCN(C(=O)COC(=O)c2ccc3[nH]c4c(c3c2)CCCC4)CC1	3	8	0	13	6	1	·
CN(C)c1ccc(N/C=C/C(=O)c2ccccc2)cc1	39*	3	4	-7	-4	-8	6
Cc1ccc(N=C2NC(=O)/C(=C/C=C/c3ccco3)S2)cc1	68*	21	0	15	13	-1	33*
COc1ccc(NS(=O)(=O)c2ccc(O)c(NC(=O)c3ccc(S(=O)(=O)N4CCCCCC4)cc3)c2)cc1	46*	-26	1	-14	-16	-3	57*
Nc1cc(-c2nn[nH]n2)ccc1F	43*	3	6	1	16	-3	11
CCCCNC(=O)CCc1nc2cccnc2n1Cc1ccccc1	-4	-3	2	-5	12	0	·
CCN(CC)c1ccc(/C=N/NC(=O)Nc2ccccc2)cc1	10	6	10	-7	6	4	·
O=C(OCC(=O)N1CCc2ccccc21)c1cc(S(=O)(=O)N2CCOCC2)ccc1F	·	-2	1	4	-2	5	·
CN1CCCCC(NC(=O)C23CC4CC(CC(C4)C2)C3)C1=O (stereo not drawn)	·	·	·	5	·	-11	·
CCc1nc2sccc2c(=O)[nH]1	3	-1	3	-2	13	7	·
Cc1ccc(NS(=O)(=O)c2csc(C(N)=O)c2)c(C)c1	36*	-3	7	5	6	-1	19
COc1cccc(CN2CC(C(=O)NCCCn3cccn3)CCC2=O)c1 (stereo not drawn)	1	-5	6	-1	5	9	·
COc1ccc(NC(=O)C2c3ccccc3OCC(=O)N2Cc2ccco2)cc1 (stereo not drawn)	·	·	·	7	·	-13	·
O=C(COc1ccc(F)c(Cl)c1)Nc1ccc(N2CCOCC2)cc1	8	-1	-1	5	-5	17	·
N#Cc1ccc(OCC(=O)N[C@@H](Cc2ccccc2)c2nc3ccccc3[nH]2)cc1	·	·	·	0	·	-1	·
O=C1c2ccccc2C(=O)c2c(Nc3ccc(CCO)cc3)ccc(O)c21	31*	11	-1	0	12	-3	·
CCc1nc(-c2ccccc2)cc(=O)[nH]1	40*	4	-1	-15	10	-7	4
